Source: PubChem (Sanford-Burnham Center for Chemical Genomics)
Scp1 inh: Scp-1 phosphatase inhibitors, primary screen, biochemical, colorimetric, uHTS; Carboxy-terminal domain RNA polymerase II polypeptide A small phosphatase 1 (Homo …; Recombinant Scp1, phosphopeptide, malachite green phosphate absorbance; inhibition, % at 20 µM; actives 0.88% (n = 340,000);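 active = inhibition above about 50% at 20 µM, limit read from the data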
Target sequence (Q9GZU7 76-261 limits assumed): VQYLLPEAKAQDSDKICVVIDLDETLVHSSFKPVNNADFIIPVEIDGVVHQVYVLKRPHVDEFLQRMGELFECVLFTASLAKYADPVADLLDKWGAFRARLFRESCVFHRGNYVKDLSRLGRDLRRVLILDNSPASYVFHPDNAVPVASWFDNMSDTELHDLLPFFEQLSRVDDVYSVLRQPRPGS
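Material: truncated SCP-1 phosphatase (76-261aa) / Buffer or medium: 50 mM Tris acetate pH 5.5, 0.005% Tween-20, 10 mM MgCl2 / Compound dosing: one concentration, 20 µM, with 1.0% DMSO / Incubation: 45 min room-temperature reaction, 5 min colour, 30 min stabiliser / Detection: colorimetric free-phosphate detection, absorbance 630 nm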
CSN inh: inhibitors of CSN-mediated cullin deneddylation, primary screen, biochemical, fluorescence polarization, uHTS | COP9 signalosome complex subunit 5 (Homo sapiens), Q92905 | Purified CSN, SCF-Nedd8-OG deneddylation | inhibition, % at 12.5 µM | actives 0.38% (n = 360,000) | AID 651999, 2013;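 active = pattern-corrected inhibition above about 35%, with an unprinted fluorescence ratio check between 0.5 and 1.5, limit read from the data, passing the limit was not always enough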
Target sequence (Q92905 whole entry, looked up, one chain of several): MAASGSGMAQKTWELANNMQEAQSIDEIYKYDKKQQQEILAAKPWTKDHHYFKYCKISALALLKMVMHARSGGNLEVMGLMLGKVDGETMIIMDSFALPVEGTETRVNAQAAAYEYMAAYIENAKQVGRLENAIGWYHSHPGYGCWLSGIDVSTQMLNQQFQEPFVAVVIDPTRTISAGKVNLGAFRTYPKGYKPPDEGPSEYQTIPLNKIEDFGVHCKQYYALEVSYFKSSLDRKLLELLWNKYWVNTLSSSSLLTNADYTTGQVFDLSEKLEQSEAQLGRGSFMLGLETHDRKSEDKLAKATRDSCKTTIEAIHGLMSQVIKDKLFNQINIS
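Test system: purified human Csn5 enzyme expressed in HEK293T cells. Amount: 0.24 nM enzyme. Reagent: SCFSkp2-Nedd8OG substrate at 10 nM final. Schedule: 90 min incubation of compound, enzyme and substrate at room temperature. Detection: fluorescence polarization. Read-out: % inhibition of substrate cleavage by Csn5.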
DNMT1 inh: human DNMT1 methyltransferase inhibitors, primary screen, biochemical, molecular beacon, fluorescence, HinP1I cleavage, uHTS. AID 588458, 2011. DNA (cytosine-5)-methyltransferase 1 (Homo sapiens), P26358. inhibition (reported as % activation of signal), % at 10 µM. actives 0.83% (n = 360,000); in the data active = inhibition above about 50%
SUMO1 PPI mod: modulators of SUMO1 protein-protein interactions, primary screen, biochemical, uHTS | AID 602429, 2012 | actives 0.33% (n = 360,000) | Small ubiquitin-related modifier 1 (Homo sapiens), P63165 | SUMO1 binding to a labelled peptide, TR-FRET, 1 h | inhibition, % at 20 µM; in the data active = inhibition above about 37%
Target sequence (P63165 whole entry, looked up): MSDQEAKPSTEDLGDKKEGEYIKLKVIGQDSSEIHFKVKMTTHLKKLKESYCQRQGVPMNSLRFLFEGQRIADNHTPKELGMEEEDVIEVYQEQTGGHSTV
STEP inh: STEP phosphatase inhibitors, primary screen, biochemical, fluorescence intensity, uHTS | Tyrosine-protein phosphatase non-receptor type 5 (Homo sapiens), P54829 | recombinant STEP, OMFP fluorogenic substrate | inhibition, % at 20 µM | actives 0.25% (n = 360,000) | AID 588621, 2011;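 active = inhibition at 20 µM, scaled per plate between control wells, above about 37%, limit read from the data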
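System: STEP (striatal-enriched tyrosine phosphatase) enzyme, cell-free; medium: Bis-Tris pH 6.0 buffer with DTT, detergent; dosing: 20 µM, 1% DMSO; times: reaction 20 min, ambient temperature; detection: fluorescence, 480/540 nm; read-out basis: normalized % inhibition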
LMPTP block: LMPTP phosphatase inhibitors, primary screen, biochemical, fluorescence intensity, uHTS; AID 651560, 2012; inhibition, % at 20 µM; recombinant LMPTP-A, OMFP fluorogenic substrate; actives 0.22% (n = 360,000);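 active = compounds that cut the enzyme signal by at least half of the control window in the single-dose screen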
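Assay system: LMPTP-A phosphatase enzyme | Input: 0.625 nM enzyme | Also added: Fluorogenic phosphatase substrate OMFP at 400 µM final | Compound dosing: One test concentration per compound, 20 µM, with 3% DMSO overall | Schedule: 50 min enzyme reaction at room temperature, protected from light | Signal: Fluorescence intensity | Benchmarks: no-enzyme and uninhibited controls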
Beacon interf DR: spectral interference with molecular beacon fluorescence, dose response, artefact control for DNMT1 inhibitor project, biochemical, fluorescent molecular beacon; shares compounds with DNMT1 inh; spectral interference counter-screen; IC50, µM; 200 tested, under 10 active; AID 602382, 2012; call rule not given here
DNMT1 inh conf: DNMT1 methyltransferase inhibitor retest, confirmation, biochemical, molecular beacon, fluorescence, single concentration | AID 602385, 2012 | shares compounds with DNMT1 inh | DNMT1 molecular beacon HinP1I cleavage | actives 8% (n = 2,300) | inhibition, % at 10 µM;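 active = average inhibition of at least 30% in the single-concentration confirmation test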
Beacon interf: beacon fluorescence artifact counter-screen | DNMT1 molecular beacon spectral interference counterscreen, fluorescence 485/520 | actives 1% (n = 2,300) | activation (fluorescence interference), % at 10 µM | shares compounds with DNMT1 inh | AID 602387;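 active = activation of at least 30% at 10 µM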;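 also: DNMT1 catalytic domain with a HinP1I cleavage step and a FAM/dabcyl DNA beacon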
Of the large screens only hits and unclear results are named; the others gave an inactive call (follow-up assays come after a bar, where shown). Shown are actives, neighbours in structure and some others; about 1.9% of the full set was active somewhere.

COc1ccc(N(C(=O)Cn2nnc(-c3ccccc3F)n2)C(C(=O)NCC2CCCO2)c2ccc(Cl)cc2)cc1 (stereo not drawn)	DNMT1 inh 53 | DNMT1 inh conf inactive | Beacon interf inactive
CCOc1ccc(N=c2cc(-c3ccc(OC)cc3)oc3ccccc23)cc1	DNMT1 inh 95 | DNMT1 inh conf inactive | Beacon interf inactive
CCOC(=O)c1c(NC(C)=O)sc2c(OCC(O)CN(CC)CC)c(Br)ccc12 (stereo not drawn)	DNMT1 inh 75.7 | DNMT1 inh conf inactive | Beacon interf inactive
CN(C)S(=O)(=O)c1ccc2c(c1)C(CC(=O)O)OC2=O (stereo not drawn)	DNMT1 inh 91 | DNMT1 inh conf inactive | Beacon interf inactive
CCn1cc(C(=O)O)c(=O)c2cc(F)c(N3CCN(C)CC3)cc21	none
COc1ccc(/C=C2\CCc3c2nc2ccccc2c3C(=O)O)cc1OC	none
O=S(=O)(Cc1ccccc1)N1CCN(c2ncccn2)CC1	none
CCc1cc2c(=O)c(-c3cnn(-c4ccccc4)c3)c(C)oc2cc1OCC(=O)Nc1cccc(C)c1	DNMT1 inh 61 | DNMT1 inh conf inactive | Beacon interf inactive
O=C(CSc1nnc(Nc2ccccc2F)s1)Nc1cccc(S(=O)(=O)N2CCCCC2)c1	none
CCOc1cc(/C=C2\C(=O)N(c3nc(-c4ccc(Br)cc4)cs3)N=C2c2ccccc2)ccc1O	DNMT1 inh 95.6 | Beacon interf DR inactive | DNMT1 inh conf 92.8 | Beacon interf inactive
O=C(N/N=C/c1ccc(O)c(Br)c1)c1cc2c(ccc3ccccc32)o1	none
CC(=O)N1c2ccc(S(=O)(=O)N3CCC(C(=O)Nc4ncccc4C)CC3)cc2CC1C (stereo not drawn)	none
CC(=O)c1ccc(OC2(C)CCN(Cc3cc4ccccc4[nH]3)C2)cc1 (stereo not drawn)	DNMT1 inh 91 (no result: Scp1 inh) | DNMT1 inh conf inactive | Beacon interf inactive
CCCCCCCCNCCS(=O)(=O)NN1CCOCC1	none
COc1ccc2c(c1OC)C(=O)OC2	none
CCOc1ccc(Cn2nnc(-c3ccc(S(C)(=O)=O)cc3)n2)cc1OCC	none
CN(CCC#N)C(=S)Nc1ccc(Oc2ccccc2)cc1	none
COc1ccccc1N1CCN(/N=C/c2ccc(Cl)c([N+](=O)[O-])c2)CC1	DNMT1 inh 99 | Beacon interf DR inactive | DNMT1 inh conf 35 | Beacon interf inactive
Cc1cc(O)cc2c1C(=O)/C(=C/c1ccco1)O2	DNMT1 inh 65 | DNMT1 inh conf inactive | Beacon interf inactive
O=C(Nc1nc2ccccc2[nH]1)NC1CCCCC1	none
CCCCn1c(N)c(-c2nc3ccccc3o2)c2c([N+](=O)[O-])nn(CC)c(=O)c21	DNMT1 inh 55.9 | DNMT1 inh conf inactive | Beacon interf inactive
CCOc1cccc(=O)c2c(C)n(Cc3ccco3)c(C)c12	DNMT1 inh 81 | DNMT1 inh conf inactive | Beacon interf inactive
CCCCn1nnnc1NCc1ccc(N2CCCC2)cc1	DNMT1 inh 70 | DNMT1 inh conf inactive | Beacon interf inactive
Cc1ccc(/C=N/NC(=O)c2cc3c(ccc4ccccc43)o2)cc1[N+](=O)[O-]	DNMT1 inh 80 | DNMT1 inh conf inactive | Beacon interf inactive
CCOC(=O)CN1C(=O)S/C(=C/c2ccco2)C1=O	none
O=C(NC(Cc1ccc2c(c1)OCO2)C(=O)NC(Cc1ccccc1)C(=O)O)c1ccccc1 (stereo not drawn)	none
CC(C)(C)OC(=O)N1CCC[C@H]1c1nnc(SCc2cccc(Cl)c2)o1	none
CCc1ccccc1NC(=O)CCS(=O)(=O)c1ccc(Br)cc1	none
CCOC(=O)c1[nH]c2c(c1C)C(=O)CC(c1ccco1)C2 (stereo not drawn)	Scp1 inh 64, DNMT1 inh 51 | DNMT1 inh conf inactive | Beacon interf inactive
COc1ccccc1N(CC(=O)NC1CCCC1)C(=O)CCC(=O)Nc1ccccn1	none
CCCCN(C(=O)c1cccc(-n2cccc2)c1)c1c(N)n(Cc2ccccc2)c(=O)[nH]c1=O	DNMT1 inh 92.5 (no result: Scp1 inh) | DNMT1 inh conf inactive | Beacon interf inactive
C=CCn1c(SCC(C)=O)nc2scc(-c3ccco3)c2c1=O	DNMT1 inh 75.5 | DNMT1 inh conf inactive | Beacon interf inactive
CCCNC(=O)Cn1c(=O)/c(=C/c2ccc(-c3cccc([N+](=O)[O-])c3)o2)s/c1=C\C(=O)C(C)(C)C	DNMT1 inh 68 | DNMT1 inh conf inactive | Beacon interf inactive
CC(C)CN(C(=O)CCNC(=O)c1ccccc1Cl)C1CCS(=O)(=O)C1 (stereo not drawn)	none
CC1=NN(c2ccccc2)C(=O)/C1=C/C=C/c1ccccc1	none
CCc1nc(Nc2ccccc2)c2nnn(Cc3ccccc3)c2n1	none
Cc1ccc(NC(=O)COc2ccc(/C=C3/SC(=Nc4ccccc4)N(Cc4cccnc4)C3=O)cc2)cc1	DNMT1 inh 61 | DNMT1 inh conf inactive | Beacon interf inactive
COc1cccc(C(=O)Nc2cccc(NC(=O)c3ccccc3Cl)c2)c1	none
C=CC[C@@H](CC(=O)N[C@H](CO)Cc1ccccc1)C(=O)NC[C@@H](OC(=O)[C@@H](CC=C)Cc1ccc(F)cc1)c1ccccc1	DNMT1 inh 77 | DNMT1 inh conf inactive | Beacon interf inactive
CC(C)c1ccc(NC(=O)C2C3C=CC(CC3)C2C(=O)O)cc1 (stereo not drawn)	none
C=CCn1c(C)cc(C(=O)Cn2ncc(Cl)c(Cl)c2=O)c1C	DNMT1 inh 103 | DNMT1 inh conf inactive | Beacon interf inactive
